Experimental data published in PMC5801006 (European journal of medicinal chemistry, 2017).
Read-outs that look alike come from different tables or passages of the source.

Experiments:
P-gp = P-gp (Homo sapiens, UniProt P08183); assay: Calcein-AM assay in MDCK-MDR1 cells; type: cell-based; conditions: n.a. = not active, mean of n ≥ 3 ± SEM
Panc02 = assay: MTT viability, 48 h; type: cell-based, mouse; conditions: read-out: Activity, EC50 Panc02
KP02 = assay: MTT viability, 48 h; type: cell-based, mouse; conditions: read-out: Activity, EC50 KP02
KCKO = assay: MTT viability, 48 h; type: cell-based, mouse; conditions: read-out: Activity, EC50 KCKO
MIAPaCa-2 = assay: MTT viability, 48 h; type: cell-based, human; conditions: read-out: Activity, EC50 MIAPaCa-2, 48 hr treatment
BxPC3 = assay: MTT viability, 48 h; type: cell-based, human; conditions: read-out: Activity, EC50 BxPC3
AsPC1 = assay: MTT viability, 48 h; type: cell-based, human; conditions: read-out: Activity, EC50 AsPC1
Panc-1 = assay: MTT viability, 48 h; type: cell-based, human; conditions: read-out: Activity, EC50 Panc-1
KP02 tumor cells = assay: ROS involvement: MTT viability with antioxidants α-tocopherol or NAC; type: cell-based, mouse; conditions: KP02, 4 μM compound 48 h; for Rescue of cell death by NAC: 100 μM NAC; for Rescue of cell death by α-tocopherol: 100 μM α-tocopherol 1 hour prior
caspase-3 in KP02 cells = assay: Caspase-3 activation; type: cell-based, mouse; conditions: KP02, 25 μM, 5 hours, relative to vehicle
Procedure, shortened: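 KP02 cells (DMEM/Ham's F-12 1:1, 10% FBS, 37 °C, 5% CO2) seeded at 1 × 10^4/well 24 h before treatment. Exposed to 25 μM test compound for 5 h, with or without α-tocopherol (100 μM) or Z-DEVD-FMK (1 μM). Caspase-Glo reagent with luminogenic caspase substrate added, shaken 30 s, then 90 min at room temperature. Luminescence read relative to DMSO-treated cells. Triplicates; n ≥ 3 independent experiments, mean ± SEM.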

KP02 tumors = assay: In vivo tumor growth, subcutaneous KP02 tumors in C57BL/6 mice
[1] = type: in vivo; conditions: for PCV: 7 at 750nmol/100μL, 1 and 2 at 1500nmol/100 μL, 2 weeks, n = 3, control 47.5 ± 3; for Necropsy/histology findings (pulmonary metastases, nephropathy) / Mouse weight at necropsy: after 2 weeks daily i.p. treatment; for Mouse weight at necropsy: vehicle 19.5± 0.5; for Treatment-related deaths: 750 nmol/100μL i.p. daily for two weeks
σ1 receptor = σ1 receptor (Homo sapiens, UniProt Q99720); assay: σ1 binding by flow cytometry in MCF7σ1 cells; conditions: displacement of σ1 fluorescent compound, 0.1 nmol/L-10 μM
Procedure, shortened: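 MCF7 cells engineered for σ1 (DMEM, 10% FBS) incubated with test compound at 0.1, 1, 10, 100 nmol/L, 1 and 10 μM. Then 100 nmol/L σ1 fluorescent probe added for 75 min at 37 °C, with F390 (10 μM) co-incubated to mask σ2. Cells washed twice with PBS, detached (10 min, 37 °C), pelleted and resuspended in PBS. Fluorescence read by flow cytometry through a 530 nm band-pass filter, 50,000 events per sample.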

[2] = test system: pancreatic cancer cell lines; assay: MTT viability, summary over the panel of pancreatic cancer cell lines; conditions: 48 h, read-out: Cytotoxic EC50 values in most of the cell lines studied
[3] = test system: mitochondrial superoxide in KP02 cells; assay: Mitochondrial superoxide detection; type: cell-based, mouse; conditions: KP02, 50 μM, 2 hours, MitoSOX Red
Procedure, shortened: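 KP02 cells seeded in 12-well plates 24 h ahead, then exposed to 50 μM test compound for 2 h at 37 °C, with or without α-tocopherol. Stained with MitoSOX Red (5 μM); after 2 h, washed with PBS, harvested with trypsin/EDTA and washed again. Oxidised dye (emission ~580 nm) read by flow cytometry in FL3 as mean fluorescence intensity. Triplicates.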

[4] = test system: pancreatic cancer cell lines
[5] = 750 nmol/100μL vehicle i.p. daily for two weeks, vehicle mean 596 mm^3
[6] = 1500 nmol/100μL vehicle i.p. daily for two weeks, vehicle mean 592 mm^3

Chain of σ1 receptor (Q99720 whole entry): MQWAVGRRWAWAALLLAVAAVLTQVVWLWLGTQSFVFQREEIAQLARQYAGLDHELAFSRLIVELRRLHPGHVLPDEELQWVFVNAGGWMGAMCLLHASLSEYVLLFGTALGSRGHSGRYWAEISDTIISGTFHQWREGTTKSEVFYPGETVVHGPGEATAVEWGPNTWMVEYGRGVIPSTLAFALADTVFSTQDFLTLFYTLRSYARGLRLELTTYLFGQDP
Chain of P-gp (P08183 whole entry): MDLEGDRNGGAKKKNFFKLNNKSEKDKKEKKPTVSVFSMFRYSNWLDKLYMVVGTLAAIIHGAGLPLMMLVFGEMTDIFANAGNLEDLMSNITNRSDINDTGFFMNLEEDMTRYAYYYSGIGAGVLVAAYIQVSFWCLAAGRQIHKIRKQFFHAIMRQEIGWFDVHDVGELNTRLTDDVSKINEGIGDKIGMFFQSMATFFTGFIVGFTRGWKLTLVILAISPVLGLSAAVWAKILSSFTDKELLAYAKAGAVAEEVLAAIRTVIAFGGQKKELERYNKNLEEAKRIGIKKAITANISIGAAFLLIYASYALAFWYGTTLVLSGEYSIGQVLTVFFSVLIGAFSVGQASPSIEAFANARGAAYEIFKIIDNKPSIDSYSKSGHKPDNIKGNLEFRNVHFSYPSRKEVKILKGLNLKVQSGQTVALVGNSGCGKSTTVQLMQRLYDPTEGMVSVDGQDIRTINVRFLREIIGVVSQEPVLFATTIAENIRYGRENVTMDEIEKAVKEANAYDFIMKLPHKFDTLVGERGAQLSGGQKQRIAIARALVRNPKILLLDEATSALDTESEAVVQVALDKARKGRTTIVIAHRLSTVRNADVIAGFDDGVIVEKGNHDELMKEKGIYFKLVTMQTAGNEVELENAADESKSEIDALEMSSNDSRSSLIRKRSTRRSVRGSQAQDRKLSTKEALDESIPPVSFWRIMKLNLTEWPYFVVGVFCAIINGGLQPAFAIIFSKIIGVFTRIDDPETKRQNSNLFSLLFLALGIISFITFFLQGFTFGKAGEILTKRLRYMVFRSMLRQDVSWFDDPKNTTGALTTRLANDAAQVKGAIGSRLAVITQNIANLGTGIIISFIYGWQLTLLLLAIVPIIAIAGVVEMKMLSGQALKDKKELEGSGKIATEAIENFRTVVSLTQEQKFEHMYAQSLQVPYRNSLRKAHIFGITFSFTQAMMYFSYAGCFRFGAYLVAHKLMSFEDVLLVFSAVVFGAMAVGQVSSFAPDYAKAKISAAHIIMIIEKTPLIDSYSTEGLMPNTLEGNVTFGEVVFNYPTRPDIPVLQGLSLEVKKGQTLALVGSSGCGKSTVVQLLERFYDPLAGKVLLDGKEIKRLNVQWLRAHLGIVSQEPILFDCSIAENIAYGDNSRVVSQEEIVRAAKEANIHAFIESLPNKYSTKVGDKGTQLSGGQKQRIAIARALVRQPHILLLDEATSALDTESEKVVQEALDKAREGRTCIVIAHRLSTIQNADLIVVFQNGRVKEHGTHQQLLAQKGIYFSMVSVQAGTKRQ

Row | Molecule | P-gp EC50 (P-gp) | EC50 (Panc02; Mus musculus, Panc02, 48 h) [nM] | EC50 (KP02; Mus musculus, 48 h) [µM] | EC50 (KCKO; Mus musculus, 48 h) [µM] | EC50 (MIAPaCa-2) [µM] | EC50 (BxPC3; Homo sapiens, BXPC-3, 48 h) [µM] | EC50 (AsPC1; Homo sapiens, ASPC1, 48 h) [µM] | Rescue of cell death by α-tocopherol (KP02 tumor cells) | Increase of caspase-3 activity (caspase-3 in KP02 cells) | Mean tumor volume after conclusion of treatment (KP02 tumors; [5]) | PCV [1] [%] | Necropsy/histology findings (pulmonary metastases, nephropathy) [1] | Mouse weight at necropsy [1] [grams] | Interaction with the σ1 receptor (σ1 receptor) | also measured
1 | CN(C)C(=S)N/N=C1\C(=O)Nc2ccccc21 [Compound 7, (Z)-N,N-Dimethyl-2-(2-oxoindolin-3-ylidene)hydrazinecarbothioamide] | completely abolished the interaction with the P-gp | 1210 ± 100 | 2.83 ± 0.6 | 3.14 ± 0.4 | 18.3 ± 2.1 | 2.52 ± 0.5 | 2.17 ± 0.3 | no cells were rescued | did not activate the caspase-3 at all | 328 mm^3 | 42.65 ± 2.85 | foci of pulmonary metastases of the implanted tumor and a mild chronic progressive nephropathy | 19.5 ± 0.5 | ruled out | EC50 (Panc-1; Homo sapiens, PANC-1, 48 h): > 100 µM; Rescue of cell death by NAC (KP02 tumor cells): even higher levels of cell death; EC50 [2]: 1210 to 3140 nM
2 | NC(=S)N/N=C1\C(=O)Nc2ccccc21 [Compound 8, (Z)-2-(2-Oxoindolin-3-ylidene)hydrazinecarbothioamide] | completely abolished the interaction with the P-gp | > 100000 | > 100 | > 100 |  | > 100 | > 100 |  |  |  |  |  |  |  | 
3 | COc1cc2c(cc1OC)C(=O)N(CCCCN1C(=O)/C(=N\NC(=S)N(C)C)c3ccccc31)CC2 [Compound 9, (Z)-2-(1-(4-(6,7-Dimethoxy-1-oxo-3,4-dihydroisoquinolin-2(1H)-yl)butyl)-2-oxoindolin-3-ylidene)-N,N-dimethylhydrazinecarbothioamide] |  | 2180 ± 300 | 5.62 ± 1.1 | 4.51 ± 0.8 |  | 5.93 ± 0.7 | 5.74 ± 0.5 | rescued the pancreatic cancer cells | did not activate the caspase-3 at all |  |  |  |  |  | Rescue of cell death by NAC (KP02 tumor cells): even higher levels of cell death
4 | CCCCN1CCc2cc(OC)c(OC)cc2C1 [Compound 10, N-Butyl-6,7-dimethoxy-1,2,3,4-tetrahydroisoquinoline] |  | > 100000 | > 100 | > 100 |  | > 100 | > 100 |  |  |  |  |  |  |  | 
5 | CCCCN1CCN(C2CCCCC2)CC1 [Compound 11, 1-Butyl-4-cyclohexyl-piperazine] | complete loss of interaction with P-gp | > 100000 | > 100 | > 100 |  | > 100 | > 100 |  |  |  |  |  |  |  | 
6 | (Z)-2-(1-(4-(6,7-Dimethoxy-3,4-dihydroisoquinolin-2(1H)-yl)butyl)-2-oxoindolin-3-ylidene)-N,N-dimethylhydrazinecarbothioamide [Compound 1] |  |  |  |  | 14.6 ± 2.2 |  |  | rescued the pancreatic cancer cells | did not activate the caspase-3 at all | statistically similar to vehicle | 45.45 ± 4.15 | not noticed | 17.5 ± 0.5 | ruled out | EC50 (Panc02; 48 hr treatment, MTT): 1330 ± 200 nM; EC50 (KP02; 48 hr treatment, MTT): 6.92 ± 0.9 µM; EC50 (KCKO; 48 hr treatment, MTT): 6.49 ± 1 µM; EC50 (BxPC3; 48 hr treatment, MTT): 2.34 ± 0.8 µM; EC50 (AsPC1; 48 hr treatment, MTT): 2.01 ± 0.6 µM; EC50 (Panc-1; 48 hr treatment, MTT): 14.6 ± 2.1 µM; Mitochondrial superoxide production, increase of mean fluorescence intensity [3]: 6 fold; Mean tumor volume after conclusion of treatment (KP02 tumors; [6]): 205 mm^3; Treatment-related deaths [1]: without experiencing any treatment-related deaths; EC50 [4]: 1.17 to 14.7 µM
7 | (Z)-2-[1-[4-(4-Cyclohexylpiperazin-1-yl)butyl]-2-oxoindolin-3-ylidene]-N,N-dimethylhydrazinecarbothioamide [Compound 2] |  |  |  |  | 10.8 ± 1.3 |  |  | rescued the pancreatic cancer cells | 6 fold | statistically similar to vehicle | 51 ± 3.8 | not noticed | 19 ± 1 | ruled out | EC50 (Panc02; 48 hr treatment, MTT): 1170 ± 400 nM; EC50 (KP02; 48 hr treatment, MTT): 7.32 ± 0.8 µM; EC50 (KCKO; 48 hr treatment, MTT): 6.18 ± 0.3 µM; EC50 (BxPC3; 48 hr treatment, MTT): 6.15 ± 0.6 µM; EC50 (AsPC1; 48 hr treatment, MTT): 3.86 ± 0.2 µM; EC50 (Panc-1; 48 hr treatment, MTT): 8.73 ± 0.8 µM; Mitochondrial superoxide production, increase of mean fluorescence intensity [3]: 20 fold; Mean tumor volume after conclusion of treatment (KP02 tumors; [6]): 196 mm^3; Treatment-related deaths [1]: without experiencing any treatment-related deaths; EC50 [4]: 1.17 to 14.7 µM
